m5-HT2A agonist = mouse HTR2A agonism via beta-arrestin recruitment. activation, % at 7.6 µM. P35363. 360,000 compounds, 0.66% hits. CHO-K1 mHTR2A beta-arrestin complementation, luminescence; percent of 30 µM serotonin response;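 active means activation above a run cutoff, the mean activation of all tested compounds plus 3 SD, cut at about 14% in these data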;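 further: 0% = plate median of compound wells and 100% = 30 µM serotonin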
Target sequence (P35363 whole entry, looked up): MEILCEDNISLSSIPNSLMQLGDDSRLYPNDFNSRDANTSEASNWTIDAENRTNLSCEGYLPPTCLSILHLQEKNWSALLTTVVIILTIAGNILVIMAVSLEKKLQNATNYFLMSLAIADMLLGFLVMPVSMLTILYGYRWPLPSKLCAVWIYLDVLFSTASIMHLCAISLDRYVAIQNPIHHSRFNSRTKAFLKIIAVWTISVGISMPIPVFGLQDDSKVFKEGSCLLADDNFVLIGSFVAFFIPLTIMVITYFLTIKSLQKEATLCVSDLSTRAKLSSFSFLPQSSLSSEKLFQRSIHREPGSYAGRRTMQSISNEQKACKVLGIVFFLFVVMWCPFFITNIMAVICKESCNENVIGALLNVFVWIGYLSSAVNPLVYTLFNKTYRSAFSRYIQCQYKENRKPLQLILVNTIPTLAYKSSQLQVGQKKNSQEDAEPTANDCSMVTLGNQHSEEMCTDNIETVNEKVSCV
TAAR1 antag = antagonists of human TAAR1; CHO RD-HGA16 TAAR1, Fluo-8 calcium fluorescence, antagonist; inhibition, % at 3 µM; Q96RJ0; 360,000 compounds, 1.5% hits;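 active means inhibition above a per-plate cutoff, the mean inhibition of test compounds on that plate plus 3 SD, cut at about 49% in these data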;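 further: 0% = DMSO plus EC80 beta-PEA response and 100% = DMSO alone without agonist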
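Test system: CHO RD-HGA16 cells bearing hTAAR1 | Reagent: β-PEA, EC80 | Compound dosing: 3 µM, single point | Schedule: Dye loading 75 min at 37 °C, then 30 min room temperature | Signal: Calcium fluorescence with Fluo-8 | Evaluation: Percent inhibition of PEA-evoked calcium signal, max/basal emission ratio | Control set: DMSO-only wells and EC80 β-PEA-stimulated wells | Repeats: Singlicate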
TAAR1 ag = agonists of human TAAR1; activation, % at 3 µM; CHO RD-HGA16 TAAR1, Fluo-8 calcium fluorescence; vehicle wells 0%, saturating PEA agonist 100%; 360,000 compounds, 0.99% hits;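 active means activation above the mean activation of all test compounds in the run plus 3 SD, cut at about 38% in these data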
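Benchmarks: low control DMSO, high control PEA (EC100); System: CHO RD-HGA16 cells carrying human TAAR1 plus Gα16; Detection: Fluo-8 fluorescence, 5 s baseline then 140 s kinetic read; Schedule: 17-24 h plating, Fluo-8 75 min 37 °C, 30 min RT; Read-out basis: % activation from peak over basal fluorescence ratio, DMSO-to-PEA scaled.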
MC4R antag cAMP = blocks human MC4R cAMP signaling; P32245; MC4R-expressing cells, MTII-stimulated cAMP, LANCE TR-FRET; inhibition, % at 6.5 µM; 360,000 compounds, 0.48% hits; AID 540295;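 active means inhibition above its plate's cutoff, the mean of tested wells on that plate plus 3 SD, cut at about 29% in these data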;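 further: 0% = Melanotan II alone and 100% = Melanotan II plus saturating MCL0020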
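Assay system: U2OS cells stably expressing human melanocortin 4 receptor (MC4R) / Dosing: 6.5 µM / Timing: compound 30 min, challenge 1 h, detection 1 h / Measured by: Eu-cAMP/anti-cAMP TR-FRET, emission 671 nm / Replicates: singlicate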
B2AR ag = human beta-2 adrenergic receptor agonism by FAP. response, % (no concentration beside the values). P07550. 340,000 compounds, 0.43% hits. Am2.2-beta2AR cells, FAP receptor internalization, flow cytometry;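 active means response above a set limit, near 3 SD of response in nonfluorescent compounds, cut at about 42% in these data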
MC4R ag barr = human MC4R agonism via beta-arrestin. activation, % at 8.9 µM. U2OS MC4R beta-arrestin complementation, luminescence; percent of melanotan II response, DMSO zero. 360,000 compounds, 0.98% hits. P32245. AID 540308;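 active means activation above a per-plate cutoff, the mean activation of sample wells on that plate plus 3 SD, cut at about 8% in these data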
* marks the source's active call; other numbers are inactive results; x = no result given. This is a sample that favours compounds with a hit; in the whole collection about 4.3% have one here.

SMILES | m5-HT2A agonist | TAAR1 antag | TAAR1 ag | MC4R antag cAMP | B2AR ag | MC4R ag barr
S=C(SCc1nc(-c2ccc(Cl)cc2)no1)N1CCSCC1 | x | -15.3 | -1.2 | x | x | x
Cc1ccc(N=c2c([N+](=O)[O-])nn(-c3ccccc3)n2O)c(C)c1 | 5.3 | -6.4 | 11.9 | 1.7 | 6.4 | -0.5
CCCOc1ccc(/C=C/C(=O)Nc2ccc([N+](=O)[O-])cc2C)cc1OC | 3.9 | -3.6 | 9.1 | 7.5 | -2.1 | 11.8*
S=c1[nH]nc(-c2cccs2)n1/N=C/c1c(Cl)cccc1Cl | 4.8 | 52.6* | 47.5* | 24.1 | -2.9 | 0.5
COc1cc(OC)c(-c2c3cc(O)c(=O)cc-3oc3cc(O)c(O)cc23)cc1OC | -5.5 | 71.1* | 367.0* | -1.4 | -186.0 | -4.8
Cc1ccc(SCCC(=O)Nc2ccccc2C(=O)NC2CCCCC2)cc1 | 4.8 | -4.7 | 0.6 | -1.0 | 4.9 | 9.4*
Cc1ccc(NC(=O)CN(C)C(=O)CSc2nnc(N)s2)cc1 | -3.1 | -10.5 | 4.2 | -0.5 | -7.7 | -2.3
CC(=O)Nc1ccc(N(C(=O)c2ccco2)C(C(=O)NC2CCCCC2)c2ccccc2)cc1 (configuration not stated) | 2.2 | -5.8 | 7.3 | 19.0 | -6.1 | 1.5
OC[C@@H]1CN(Cc2ccc3c(c2)OCO3)C[C@H](n2cnc3c(N4CCN(c5ccccc5)CC4)ncnc32)O1 | 6.4 | 54.8* | 11.8 | 0.9 | x | 1.5
Oc1c(Cl)cccc1C=Nc1cc(C(F)(F)F)ccc1N1CCCC1 | 0.1 | 1.1 | 6.5 | -4.4 | -0.1 | -0.2
CN(C(=O)c1ccc(F)cc1)c1ccccc1C(=O)NCc1ccccc1 | 2.1 | -9.1 | 1.8 | 4.4 | -1.3 | 2.0
CCc1nnc(NS(=O)(=O)c2ccc(NCc3ccccc3O)cc2)s1 | 8.1 | 1.5 | -2.0 | -2.0 | -1.3 | -1.2
Cc1nn(Cc2ccccc2)c(Cl)c1C(=O)OCc1nnc(-c2ccccc2)o1 | 1.0 | 50.8* | 17.9 | -0.4 | -2.1 | -1.8
CC[C@H](C)Cc1cn([C@@H](CCCCNC(=O)OC(C)(C)C)C(=O)NCCCCCCCCCCC(=O)N2CCN(C(=O)OC(C)(C)C)CC2)nn1 | 5.9 | 62.8* | 14.2 | 13.9 | 23.8 | -1.2
C#CCOCCOCCOCCNc1nc(N2CCN(C(=O)CCCCCCCCCCNC(=O)Cn3cc(C[C@@H](C)O)nn3)CC2)nc(N2CCN(C(=O)CCCCCCCCCCNC(=O)[C@H](CCCCN)n3cc(C[C@@H](C)CC)nn3)CC2)n1 | -2.3 | x | x | 31.8* | 39.7 | 1.2
CC(=O)Nc1cc(-c2ccc(CO)cc2)cn2c(-c3ccc(F)cc3)cnc12 | -3.8 | 23.5 | 0.8 | 8.0 | x | -1.9
Cc1ccc2nc(-c3ccccc3)cc(C(=O)NNC(=O)c3csc(N4CCOCC4)n3)c2c1 | -19.3 | 56.5* | 16.9 | 20.5 | 2.8 | -4.3
COC(=O)c1ccccc1NC(=O)c1sc(=S)n(C)c1N | -1.9 | 6.3 | 5.7 | 1.8 | -8.4 | 1.2
NS(=O)(=O)c1ccc(CCNC(=O)C(=O)c2c[nH]c3ccccc23)cc1 | -1.8 | -5.9 | 5.0 | -0.2 | 55.7* | -1.3
COc1ccc(CCNC(=O)C/C(C)=N/NC(=O)c2cnccn2)cc1 | 1.0 | -20.4 | 4.4 | 1.3 | 2.6 | -1.9
O=C(Nc1ccccc1)Nc1ccc(S(=O)(=O)N2CCCCC2)cc1 | -5.4 | 18.8 | 50.1* | 9.0 | 5.9 | 1.5
O=C(COC(=O)c1cccc(O)c1)NC(=O)Cc1ccccc1 | 1.1 | 16.2 | 19.9 | 2.4 | 0.1 | 0.8
CC(NC(=O)C1CCN(Cc2ccc(Oc3ccccc3)cc2)CC1)c1cccc2ccccc12 (configuration not stated) | -5.3 | 49.1* | 24.9 | 7.3 | x | 0.7
O=S(=O)(Nc1nc(-c2sccc2Cl)cs1)c1cc(Cl)ccc1Cl | 19.6* | x | x | -2.7 | 23.4 | 3.9
O=C(CC1CC2CCC1C2)NC1CCCCCCC1 (configuration not stated) | 8.2 | -1.9 | 3.3 | 7.5 | -4.1 | 0.1
SMILES | m5-HT2A agonist | TAAR1 antag | TAAR1 ag | MC4R antag cAMP | B2AR ag | MC4R ag barr
OC(COc1ccc(Cl)cc1)CN1CCC(Cc2ccccc2)CC1 (configuration not stated) | -20.0 | 7.8 | 40.8* | 1.8 | 1.3 | 3.1
COc1ccc(-c2csc(NC(=O)c3ccc(S(C)(=O)=O)cc3)n2)cc1 | 6.2 | 52.9* | 26.5 | 9.5 | 5.5 | 0.7
Nc1nonc1-n1nnc(C(=O)N/N=C/c2ccc(OCc3ccccc3)cc2)c1COc1ccc(F)cc1 | -1.6 | -4.9 | -0.3 | 9.0 | 7.8 | -0.1
Cc1[nH]c2ccccc2c1CN1CCC(Cc2ccccc2)CC1 | -0.1 | 6.7 | 40.6* | -3.7 | 28.1 | 3.0
CC(C)CNC(=S)N(CCO)Cc1cc2cc3c(cc2[nH]c1=O)OCO3 | 8.7 | -11.6 | -0.9 | 10.2 | 2.0 | -1.0
COc1ccccc1N1CCN(C(=O)CCCN2C(=O)c3cccc4cccc(c34)C2=O)CC1 | -0.6 | 50.1* | 16.3 | 20.4 | 10.5 | 0.4
Cc1ccc(/C=N/Nc2ccc(C(=O)O)cc2)s1 | 4.0 | -26.5 | 3.7 | -9.7 | 2.3 | -2.3
COc1cccc(NC(=O)c2cc(-c3cccnc3)nc3c(Cl)cccc23)c1 | 2.7 | 56.7* | 14.2 | 4.7 | 5.1 | 11.8*
CC(C)(C)c1ccc(C(=O)N2CCC(=O)N(C(COCc3ccccc3)Cc3ccccc3)CC2)cc1 (configuration not stated) | -3.2 | 73.9* | 14.5 | 15.5 | 12.5 | 1.3
COc1ccc(CN2CCN(C(=O)c3ccc(S(=O)(=O)N4CCCCCC4)cc3)CC2)cc1F | 0.1 | 58.2* | 12.4 | 5.4 | 10.0 | -2.2
O=C(CCCn1c(=O)[nH]c2ccsc2c1=O)Nc1ccc(F)cc1 | 2.4 | x | x | 5.5 | 19.1 | 0.2
CC(C)(O)c1[nH]c2cc(C(F)(F)F)ccc2c1C(C)(C)O | 9.2 | -5.9 | 3.8 | -4.0 | 2.1 | 0.7
Cc1cc(C(=O)COC(=O)c2ccc(CO)cc2)c(C)n1CC1COc2ccccc2O1 (configuration not stated) | 0.0 | 49.5* | 22.8 | 12.9 | 4.0 | -0.6
COc1ccc2nc(NC(=O)Cn3cnc4ccccc4c3=O)sc2c1 | 0.5 | -27.5 | -0.5 | 16.3 | -13.5 | 8.3*

Bioassay records from PubChem BioAssay.
